Reference: ChEMBL document CHEMBL1129636 (J Med Chem, 1996)

How the values were obtained:
[1] = biological target: T1, Glutamate receptor ionotropic, kainate 2 (Homo sapiens, UniProt Q13002); assay: Electrophysiological activity at 1 uM domoate from HEK293 cells transfected with ionotropic glutamate receptor kainate 2; assay type: functional, cell-based
How it was run: (§1)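 Whole-cell voltage clamp (tight-seal patch clamp) of HEK293 line EAA4-9 stably expressing human GluR6, with cells plated on glass coverslips. Bath: NaCl 138, CaCl2 5, MgCl2 1, KCl 5, HEPES 10, glucose 10 mM, pH 7.4. Pipette: KCl 140, MgCl2 1, HEPES 10, EGTA 0.1 mM, pH 7.2. Test agonist at 1, 10 or 30 uM by bath perfusion with 2.5 uM concanavalin A. Inward current expressed as percent of the response to 1 uM domoate.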

[2] = biological target: T1, Glutamate receptor ionotropic, kainate 2; assay: Electrophysiological activity at 10 uM domoate from HEK293 cells transfected with Ionotropic glutamate receptor kainate 2; assay type: functional, cell-based; how it was run: as §1
[3] = biological target: Glutamate receptor ionotropic, kainate 2 (Rattus norvegicus, UniProt P42260); assay: Inhibition of [3H]kainate binding at rat forebrain ionotropic glutamate receptor kainate 2
[4] = biological target: T1, Glutamate receptor ionotropic, kainate 2; assay: Electrophysiological activity at 30 uM domoate from HEK293 cells transfected with ionotropic glutamate receptor kainate 2; assay type: functional, cell-based; how it was run: as §1
[5] = biological target: T1, Glutamate receptor ionotropic, kainate 2; assay: Inhibition of [3H]kainate binding at ionotropic glutamate receptor kainate 2
How it was run: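 Frozen EAA4-9 cells (HEK293 stably expressing human GluR6) lysed in ice-cold water and pelleted at 50000g. Membranes washed in 50 mM Tris-HCl, pH 7.5 at 5 °C, to remove glutamate. Nonspecific binding defined with 1 mM L-glutamate, and bound ligand separated by centrifugation. Ki reported.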

Chain of Glutamate receptor ionotropic, kainate 2 (Rattus norvegicus, UniProt P42260) (P42260 whole entry): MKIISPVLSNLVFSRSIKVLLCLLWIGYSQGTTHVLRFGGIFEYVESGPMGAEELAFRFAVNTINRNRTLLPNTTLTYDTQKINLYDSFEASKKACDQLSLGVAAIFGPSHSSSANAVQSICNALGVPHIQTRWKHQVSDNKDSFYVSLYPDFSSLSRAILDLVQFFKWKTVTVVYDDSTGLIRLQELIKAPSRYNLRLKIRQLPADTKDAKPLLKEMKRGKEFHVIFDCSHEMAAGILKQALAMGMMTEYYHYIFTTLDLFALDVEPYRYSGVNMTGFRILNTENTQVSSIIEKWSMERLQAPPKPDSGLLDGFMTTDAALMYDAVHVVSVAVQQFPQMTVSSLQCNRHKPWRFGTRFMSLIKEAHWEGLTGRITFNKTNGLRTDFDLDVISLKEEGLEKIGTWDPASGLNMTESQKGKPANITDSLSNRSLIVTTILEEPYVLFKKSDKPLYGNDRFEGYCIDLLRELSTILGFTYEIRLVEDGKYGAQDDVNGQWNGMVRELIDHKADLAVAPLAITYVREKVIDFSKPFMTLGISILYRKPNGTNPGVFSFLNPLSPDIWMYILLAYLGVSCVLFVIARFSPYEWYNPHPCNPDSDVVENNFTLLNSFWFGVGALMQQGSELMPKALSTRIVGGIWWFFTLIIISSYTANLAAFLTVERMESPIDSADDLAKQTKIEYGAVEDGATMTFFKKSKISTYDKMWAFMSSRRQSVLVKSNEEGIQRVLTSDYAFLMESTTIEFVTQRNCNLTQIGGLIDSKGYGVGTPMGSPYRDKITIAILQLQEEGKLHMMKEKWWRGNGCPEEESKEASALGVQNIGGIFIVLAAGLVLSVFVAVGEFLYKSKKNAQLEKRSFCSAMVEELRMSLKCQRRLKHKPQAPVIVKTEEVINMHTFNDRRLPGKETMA
T1 sequence (Q13002 whole entry, the tested form may be a part): as the sequence (P42260 whole entry) above, with S5F, V7I, L11P, S14R, S16T, I17V, V19L, V494A counted along it

Compound | Response [1] | Response [2] | Ki [3] | Response [4] | Ki [5]
C=C(c1ccc(C(C)(C)C)cc1)[C@H]1CN[C@H](C(=O)O)[C@H]1CC(=O)O | 8% | 31% | 18.5 nM | 46% | 263 nM
C=C(C)c1ccc(C(=C)[C@@H]2CN[C@H](C(=O)O)[C@H]2CC(=O)O)cc1 |  |  | 5400 nM |  | 2300 nM
C=C(c1cccc(OCCCC)c1)[C@H]1CN[C@H](C(=O)O)[C@H]1CC(=O)O | 5% | 8% | 23.3 nM | 40% | 275 nM
C=C(c1ccc(OCCCCCc2ccccc2)cc1)[C@H]1CN[C@H](C(=O)O)[C@H]1CC(=O)O | 0% | 13% | 126 nM | 27% | 1300 nM
C=C(c1cccc(OCCC(c2ccccc2)c2ccccc2)c1)[C@H]1CN[C@H](C(=O)O)[C@H]1CC(=O)O | 3% | 6% | 210 nM | 14% | 2420 nM
C=C(c1ccc(OCCc2ccccc2)c(OC)c1)[C@H]1CN[C@H](C(=O)O)[C@H]1CC(=O)O | 2% | 20% |  | 44% | 1280 nM
CC(c1cccc(-c2ccccc2)c1)[C@H]1CN[C@H](C(=O)O)[C@H]1CC(=O)O (some centres undefined) | 12% | 14% |  | 16% | > 10000 nM
C=C(c1ccc(C)cc1)[C@H]1CN[C@H](C(=O)O)[C@H]1CC(=O)O | 61% | 72% | 2.6 nM | 76% | 41.1 nM
C=C(c1ccccc1)[C@@H]1CN[C@H](C(=O)O)[C@H]1CC(=O)O | Neurotoxic | Neurotoxic | 230 nM | Neurotoxic | 6970 nM
C=C(c1cccc(OCCc2ccccc2)c1)[C@H]1CN[C@H](C(=O)O)[C@H]1CC(=O)O | 6% | 43% | 16 nM | 70% | 667 nM
C=C(c1ccc(CC)cc1)[C@H]1CN[C@H](C(=O)O)[C@H]1CC(=O)O | 22% | 63% | 7.7 nM | 73% | 82.2 nM
C=C(C)c1ccc(C(=C)[C@H]2CN[C@H](C(=O)O)[C@H]2CC(=O)O)cc1 | 17% | 61% | 3.6 nM | 66% | 132 nM
C=C(c1ccc(OCCCCC)c(C)c1)[C@H]1CN[C@H](C(=O)O)[C@H]1CC(=O)O | 17% | 46% |  | 58% | 663 nM
C=C(c1cc(C)cc(C)c1)[C@H]1CN[C@H](C(=O)O)[C@H]1CC(=O)O | 23% | 73% | 9.5 nM | 108% | 169 nM
C=C(c1ccc(F)c(C)c1)[C@H]1CN[C@H](C(=O)O)[C@H]1CC(=O)O | 38% | 76% | 1.9 nM | 100% | 54.3 nM
C=C(c1ccc(OC)cc1)[C@H]1CN[C@H](C(=O)O)[C@H]1CC(=O)O | 37% | 76% | 3.9 nM | 82% | 57.4 nM
C=C(C)[C@H]1CN[C@H](C(=O)O)[C@H]1CC(=O)O | 39% | 85% |  | 101% | 
C=C(c1cccc(OCCC(c2ccccc2)c2ccccc2)c1)[C@@H]1CN[C@H](C(=O)O)[C@H]1CC(=O)O | 0% | 0% | 3000 nM | 0% | > 10000 nM

Compound | Response [1] | Response [2] | Ki [3] | Response [4] | Ki [5]
CC(c1ccccc1)[C@H]1CN[C@H](C(=O)O)[C@H]1CC(=O)O (some centres undefined) | 0% | 0% |  | 0% | > 10000 nM
C=C(c1ccc(CCC)cc1)[C@H]1CN[C@H](C(=O)O)[C@H]1CC(=O)O | 24% | 54% | 3.6 nM | 66% | 147 nM
C=C(c1ccc(Oc2ccccc2)cc1)[C@H]1CN[C@H](C(=O)O)[C@H]1CC(=O)O | 15% | 59% | 11.9 nM | 62% | 210 nM
C=C(c1ccc(CCCC)cc1)[C@H]1CN[C@H](C(=O)O)[C@H]1CC(=O)O | 11% | 57% | 4.8 nM | 63% | 146 nM
C=C(c1ccc(OCCc2ccccc2)c(C)c1)[C@H]1CN[C@H](C(=O)O)[C@H]1CC(=O)O | 12% | 64% |  | 71% | 129 nM
C=C(CC)c1ccc(C(=C)[C@H]2CN[C@H](C(=O)O)[C@H]2CC(=O)O)cc1 | 15% | 38% | 9 nM | 52% | 288 nM
C=C(c1ccc(OCCc2ccccc2)cc1)[C@H]1CN[C@H](C(=O)O)[C@H]1CC(=O)O | 16% | 52% | 6.2 nM | 66% | 126 nM
C=C(c1cccc(-c2ccccc2)c1)[C@@H]1CN[C@H](C(=O)O)[C@H]1CC(=O)O | 0% | 0% |  | 0% | 3110 nM
C=C(c1ccc(Cl)cc1)[C@H]1CN[C@H](C(=O)O)[C@H]1CC(=O)O | 52% | 78% | 3.9 nM | 83% | 31.7 nM
C=C(c1ccc(C)c(C)c1)[C@H]1CN[C@H](C(=O)O)[C@H]1CC(=O)O | 50% | 89% | 2.3 nM | 98% | 108 nM
C=C(c1ccc(OCCCC)cc1)[C@H]1CN[C@H](C(=O)O)[C@H]1CC(=O)O | 33% | 86% | 2.8 nM | 99% | 147 nM
C=C(c1ccc(-c2ccccc2)cc1)[C@H]1CN[C@H](C(=O)O)[C@H]1CC(=O)O | 36% | 58% | 9.1 nM | 66% | 131 nM
C=C(c1ccc(F)cc1)[C@H]1CN[C@H](C(=O)O)[C@H]1CC(=O)O | 43% | 76% | 2.7 nM | 78% | 38.4 nM
C=C(c1cccc(-c2ccccc2)c1)[C@H]1CN[C@H](C(=O)O)[C@H]1CC(=O)O | 65% | 98% | 2.1 nM | 103% | 90.6 nM
C=C(c1ccccc1)[C@H]1CN[C@H](C(=O)O)[C@H]1CC(=O)O | 48% | 81% | 1.6 nM | 80% | 29.8 nM
C=C(c1cccc(OC)c1)[C@H]1CN[C@H](C(=O)O)[C@H]1CC(=O)O | 46% | 77% | 3.5 nM | 87% | 93.5 nM
C=C(c1cccc(C)c1)[C@H]1CN[C@H](C(=O)O)[C@H]1CC(=O)O | 29% | 75% | 2.2 nM | 74% | 123 nM
